Results: ChEMBL document CHEMBL1122140, “Derivatives of the potent angiotensin converting enzyme inhibitor 5(S)-benzamido-4-oxo-6-phenylhexanoyl-L-proline: effect of changes at positions 2 and 5 of the hexanoic acid portion” (J Med Chem, 1982)

Key:
Rattus norvegicus [1] = assay: Change in mean aortic blood pressure expressed in hours after an oral administration of 30 mg/kg in conscious renal hypertensive rats
Rattus norvegicus [2] = assay: Maximum effect on blood pressure in the conscious Renal hypertensive rat after oral administration of 30 mg/kg; format: functional
In short: (§1)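 Male CD albino rats were clipped at four weeks old, and hypertension developed over 3–4 weeks. Rats weighed 280–320 g at cannulation and had chronic aortic cannulae implanted 2–4 days before testing. Only rats with mean aortic pressure above 160 mmHg were used. Dosing was oral in 4% gum acacia (2 mL/kg). One-minute running averages were recorded every 30 min and reported as mean ± SEM, two-tailed p < 0.05.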

[3] = biological target: Angiotensin-converting enzyme (Cavia porcellus); assay: Inhibition of guinea pig serum Angiotensin I converting enzyme
Rattus norvegicus [4] = assay: Base line of mean aortic blood pressure in the conscious Renal hypertensive rat was determined after oral administration of 30 mg/kg; format: functional, Artery
Rattus norvegicus [5] = assay: Inhibition of blood pressure increase produced by iv injection of angiotensin I in conscious normotensive rats at a dose of 3 mg/kg; format: functional
Rattus norvegicus [6] = assay: Inhibition of blood pressure increase produced by iv injection of angiotensin I in conscious normotensive rats at a dose of 30 mg/kg; format: functional
Rattus norvegicus [7] = assay: Change in mean aortic blood pressure expressed in hours after an oral administration of 3 mg/kg in conscious normotensive rats; format: functional, Artery
Rattus norvegicus [8] = assay: Change in mean aortic blood pressure expressed in hours after an oral administration of 30 mg/kg in conscious renal hypertensive rats; remark: listed apart in the source
Rattus norvegicus [9] = assay: Angiotensin I(AI) response to return to 70% of the pretreatment control response was determined at a dose of 3 mg/kg, iv; format: functional
Rattus norvegicus [10] = assay: Change in mean aortic blood pressure expressed in hours after an oral administration of 3 mg/kg in conscious renal hypertensive rats
Rattus norvegicus [11] = assay: Angiotensin I(AI) response to return to 70% of the pretreatment control response was determined at a dose of 3 mg/kg; format: functional
Rattus norvegicus [12] = assay: Angiotensin I(AI) response to return to 70% of the pretreatment control response was determined at a dose of 30 mg/kg, po; format: functional
Rattus norvegicus [13] = assay: Base line of mean aortic blood pressure in the conscious Renal hypertensive rat was determined after oral administration of 3 mg/kg; format: functional; details: Artery
In short: as §1

Row | I50 [3] [nM] | SMILES | Change (Rattus norvegicus [1]) [mmHg] | Mean aortic blood pressure (Rattus norvegicus [2]) [mmHg] | Mean aortic blood pressure (Rattus norvegicus [4]) [mmHg] | inhibition in vivo at 3 mg/kg (Rattus norvegicus [5]) [%] | inhibition in vivo at 30 mg/kg (Rattus norvegicus [6]) [%] | also measured
1 | 210 | CCCCOC(=O)NC(Cc1ccccc1)C(=O)CCC(=O)N1CCCC1C(=O)O (stereo not given) | -15 | 160 | 175 |  |  | 
2 | 650 | CCCCCCCC(=O)N[C@@H](Cc1ccccc1)C(=O)CCC(=O)N1CCCC1C(=O)O (stereo not given in full) | -15 | 167 | 182 |  |  | 
3 |  | C[C@H](CS)C(=O)N1CCC[C@H]1C(=O)O [CAPTOPRIL] |  | 99 |  | 95 | 69 | 
4 |  | O=C(N[C@@H](Cc1ccccc1)C(=O)CCC(=O)N1CCC[C@H]1C(=O)O)c1ccccc1 | -12 |  | 190 | 57 | 48 | 
5 |  | C[C@@H](CC(=O)[C@@H](Cc1ccccc1)NC(=O)c1ccccc1)C(=O)N1CCC[C@H]1C(=O)O | -20 | 163 | 183 |  |  | 
6 | 47 | CCCCCC(=O)N[C@@H](Cc1ccccc1)C(=O)CCC(=O)N1CCCC1C(=O)O (stereo not given in full) |  | 191 | 193 |  |  | Change (Rattus norvegicus [7]): -2 mmHg
7 |  | C[C@H](CC(=O)[C@@H](Cc1ccccc1)NC(=O)c1ccccc1)C(=O)N1CCC[C@H]1C(=O)O |  | 166 | 188 |  |  | Change (Rattus norvegicus [7]): -22 mmHg
8 | 6500 | CCCCCCCCCC(=O)N[C@@H](Cc1ccccc1)C(=O)CCC(=O)N1CCCC1C(=O)O (stereo not given in full) |  | 176 | 197 |  |  | Change (Rattus norvegicus [7]): -21 mmHg
9 |  | C[C@H](CC(=O)[C@H](Cc1ccccc1)NC(=O)c1ccccc1)C(=O)N1CCC[C@H]1C(=O)O |  | 159 | 197 | 100 | 100 | Change (Rattus norvegicus [8]): -38 mmHg; AI recovery time (Rattus norvegicus [9]): 73 min; Change (Rattus norvegicus [10]): -40 mmHg; AI recovery time (Rattus norvegicus [11]): 73 min; AI recovery time (Rattus norvegicus [12]): 143 min; Mean aortic blood pressure at 3 mg/kg (Rattus norvegicus [13]): 209 mmHg
10 |  | C[C@@H](CC(=O)[C@H](Cc1ccccc1)NC(=O)c1ccccc1)C(=O)N1CCC[C@H]1C(=O)O | -16 | 173 | 189 | 74 | 71 | AI recovery time (Rattus norvegicus [9]): 71 min; AI recovery time (Rattus norvegicus [12]): >180 min
11 | 29 | CCCCOC(=O)NC(Cc1ccccc1)C(=O)CC(C)C(=O)N1CCCC1C(=O)O (stereo not given) | -12 | 176 | 188 |  |  | 
